Measurements: article PMC3076219 (European journal of immunology, 2009)

How the values were obtained:
CXCR2 [1] = test: CXCR2 surface expression on neutrophils, flow cytometry; type: cell-based, human
CXCR2 [2] = test: Calcium mobilization in HEK293/CXCR2 cells; type: cell-based, human; settings: Indo-1; Fig. 7A-B
How it was run: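 They were washed in cold PBS, pelleted at 200 × g for 10 min at 4 °C, and resuspended in PBS with Ca/Mg. […] [Ca2+]i was read as the 405:485 nm ratio by flow cytometry, gating on living cells.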

monocytes = settings: cited from earlier work
neutrophils [3] = settings: cited from earlier work
CXCR2 [4] = test: Block of anti-CXCR2 antibody binding to neutrophils; type: cell-based, human; settings: LL-37 treated neutrophils; Supporting Information Fig. 6A
FPR2 = FPR2 surface expression on neutrophils; type: cell-based, human; settings: LL-37; data not shown
P2X7 = P2X7 surface expression on neutrophils, flow cytometry; type: cell-based, human; settings: LL-37 treated neutrophils, 3h; Fig. 2D
How it was run: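 Human blood neutrophils were isolated by dextran sedimentation and Ficoll (>95% CD16+) and held at 5×10^6/mL in RPMI 1640 with 1% FBS. They were treated 3h with a dose series (test peptide 1–10 µM; chemokines 1, 5, 10, 50 nM) or with 5 µM for 0.5–3h. Cells were blocked in 10% human serum and stained with anti-CXCR1-APC/anti-CXCR2-FITC or anti-P2X7-FITC, plus anti-CD16. Read-out was flow cytometry GMFI.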

CXCR2 [5] = test: Confocal analysis of CXCR2 internalization in neutrophils; type: cell-based, human; settings: LL-37 5 µM or CXCL8 50 nM, 1 h, 37°C; Fig. 8
How it was run: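 Neutrophils came from citrated donor blood by dextran sedimentation and Ficoll gradient. […] Cells were fixed in 2% paraformaldehyde, permeabilised with saponin and blocked with human serum. Anti-CXCR1 or anti-CXCR2 mAb (4°C), then Alexa 488 anti-mouse IgG, DAPI mount, confocal imaging; three independent experiments.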

neutrophils [6] = test: Neutrophil migration, 24-well Transwell; type: cell-based, human; settings: 1 h, 37°C, Fig. 6H
How it was run: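 CFSE-labelled human neutrophils (5 µM, 5 min RT) at 5×10^6/mL in phenol-red-free RPMI 1640 with 1% FBS went in the Transwell upper chamber (3-µm pores). The lower chamber held test peptide (1 or 5 µM) or medium. Some cells were first preincubated 20 min with 10 µM CXCR2 antagonist. After 1 h at 37 °C, migrated cells were read at 495 nm against a standard curve. Quadruplicate; unpaired t-test.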

neutrophils [7] = settings: ref [13]; cited from earlier work

**Q.** For “LL-37: ~4.5 kD active α-helical peptide, C-terminal domain of human cathelicidin hCAP18”, which “down-regulation of CXCR2 in time course compared to untreated controls” value (CXCR2 [1]; LL-37 5 µM, at 3h, p<0.001, Fig. 1B, four independent experiments) is on record?
**A.** 50%

**Q.** And the “CXCR2 surface expression at 10 µM” value (CXCR2 [1]; LL-37 10 µM, 3h)?
**A.** a further reduction was observed at 10 µM

**Q.** What about the “calcium mobilization in CXCR2 transfected HEK293 cells” value (CXCR2 [2]) of the same substance?
**A.** weak but similar patterns of calcium mobilization

**Q.** And the “migration of human peripheral monocytes” value (monocytes; ref [3], [9], [10])?
**A.** migration of human peripheral monocytes

**Q.** What about the “in vitro migration of human peripheral blood monocytes” value (monocytes; ref [9]) of the same substance?
**A.** induces in vitro migration of human peripheral blood monocytes

**Q.** What about the migration of neutrophils (neutrophils [3]; ref [3], [9], [10]) of the same substance?
**A.** migration of human peripheral monocytes, neutrophils

**Q.** And the “neutrophil migration (literature)” value (neutrophils [3]; ref [9])?
**A.** induces neutrophil migration

**Q.** What about the “block of anti-CXCR2 antibody binding” value (CXCR2 [4]) of the same substance?
**A.** did not block anti-CXCR2 antibodiy binding

**Q.** And the “FPR2 surface expression, time course” value (FPR2)?
**A.** remained unchanged

**Q.** And the P2X7 surface expression (P2X7)?
**A.** up-regulate the expression of P2X7

**Q.** What about the “CXCR2 translocation (internalization)” value (CXCR2 [5]) of the same substance?
**A.** translocation of CXCR2 but not CXCR1 to the cytoplasmic granules

**Q.** What about the “neutrophil migration at 1 µM” value (neutrophils [6]; LL-37 1 µM) of the same substance?
**A.** not at 1 µM

**Q.** And the “neutrophil migration at 5 µM” value (neutrophils [6]; LL-37 5 µM, over background, p<0.05)?
**A.** induced neutrophil migration (over background)

**Q.** What about the “inhibition of spontaneous neutrophil apoptosis” value (neutrophils [7]) of the same substance?
**A.** potent inhibitor of spontaneous neutrophil apoptosis
